Tests used:
Type in all cases: functional
Lichtheimia corymbifera [1] = experiment: Antifungal activity against Absidia corymbifera 272 after 48 hrs by microbroth dilution method; conditions: Lichtheimia corymbifera, 272, 48 h
Enterococcus sp. [2] = experiment: Antibacterial activity against Enterococcus sp. J 14365/08 after 24 hrs by microbroth dilution method; conditions: J 14365/08, 24 h
Method in brief: (§1)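 Microbroth dilution modified per M07-A07 in Mueller-Hinton broth, pH 7.4 (±0.2). Inoculum in sterile water adjusted to 0.5 McFarland. MIC taken as growth reduction of at least 90% (IC90) versus control, read visually and at 540 nm after 24 and 48 h incubation in the dark.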

Pichia kudriavzevii [3] = experiment: Antifungal activity against Candida krusei E28 after 48 hrs by microbroth dilution method; conditions: E28, 48 h
Klebsiella pneumoniae [4] = experiment: Antibacterial activity against Klebsiella pneumoniae D 11750/08 after 24 hrs by microbroth dilution method; conditions: D 11750/08, 24 h; method in brief: as §1
Staphylococcus aureus [5] = experiment: Antibacterial activity against methicillin-resistant Staphylococcus aureus H 5996/08 after 48 hrs by microbroth dilution method; conditions: H 5996/08, 48 h
Method in brief: (§2)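 Microdilution broth method modified after M07-A07 in Mueller-Hinton broth adjusted to pH 7.4 (±0.2). Inoculum prepared in sterile water to 0.5 McFarland (1.5 × 10^8 CFU/mL). MIC taken as growth reduction versus control (IC95 per table header), read visually and spectrophotometrically at 540 nm after 24 and 48 h incubation in the dark.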

[6] = tested on: Trichophyton mentagrophytes; experiment: Antifungal activity against Trichophyton mentagrophytes 445 after 72 hrs by microbroth dilution method; conditions: Trichophyton mentagrophytes, 445, 72 h
Candida albicans [7] = experiment: Antifungal activity against Candida albicans ATCC 44859 after 24 hrs by microbroth dilution method; conditions: ATCC 44859, 24 h
Trichosporon asahii [8] = experiment: Antifungal activity against Trichosporon asahii 1188 after 24 hrs by microbroth dilution method; conditions: Trichosporon asahii, 1188, 24 h
Candida tropicalis [9] = experiment: Antifungal activity against Candida tropicalis 156 after 48 hrs by microbroth dilution method; conditions: Candida tropicalis, 156, 48 h
Staphylococcus aureus [10] = experiment: Antibacterial activity against methicillin-resistant Staphylococcus aureus H 5996/08 after 24 hrs by microbroth dilution method; conditions: H 5996/08, 24 h; method in brief: as §2
Enterococcus sp. [11] = experiment: Antibacterial activity against Enterococcus sp. J 14365/08 after 48 hrs by microbroth dilution method; conditions: J 14365/08, 48 h; method in brief: as §1
[12] = tested on: Trichophyton mentagrophytes; experiment: Antifungal activity against Trichophyton mentagrophytes 445 after 120 hrs by microbroth dilution method; conditions: Trichophyton mentagrophytes, 445, 120 h
Trichosporon asahii [13] = experiment: Antifungal activity against Trichosporon asahii 1188 after 48 hrs by microbroth dilution method; conditions: Trichosporon asahii, 1188, 48 h
Staphylococcus aureus [14] = experiment: Antibacterial activity against Staphylococcus aureus CCM 4516/08 after 24 hrs by microbroth dilution method; conditions: CCM 4516/08, 24 h; method in brief: as §1
Klebsiella pneumoniae [15] = experiment: Antibacterial activity against ESBL-positive Klebsiella pneumoniae J 14368/08 after 48 hrs by microbroth dilution method; conditions: J 14368/08, 48 h; method in brief: as §1
Candida tropicalis [16] = experiment: Antifungal activity against Candida tropicalis 156 after 24 hrs by microbroth dilution method; conditions: Candida tropicalis, 156, 24 h
Escherichia coli [17] = experiment: Antibacterial activity against Escherichia coli CCM 4517 after 48 hrs by microbroth dilution method; conditions: CCM 4517, 48 h; method in brief: as §1
Klebsiella pneumoniae [18] = experiment: Antibacterial activity against ESBL-positive Klebsiella pneumoniae J 14368/08 after 24 hrs by microbroth dilution method; conditions: J 14368/08, 24 h; method in brief: as §1
Klebsiella pneumoniae [19] = experiment: Antibacterial activity against Klebsiella pneumoniae D 11750/08 after 48 hrs by microbroth dilution method; conditions: D 11750/08, 48 h; method in brief: as §1
Candida albicans [20] = experiment: Antifungal activity against Candida albicans ATCC 44859 after 48 hrs by microbroth dilution method; conditions: ATCC 44859, 48 h
Lichtheimia corymbifera [21] = experiment: Antifungal activity against Absidia corymbifera 272 after 24 hrs by microbroth dilution method; conditions: Lichtheimia corymbifera, 272, 24 h
Pichia kudriavzevii [22] = experiment: Antifungal activity against Candida krusei E28 after 24 hrs by microbroth dilution method; conditions: E28, 24 h
Staphylococcus aureus [23] = experiment: Antibacterial activity against Staphylococcus aureus CCM 4516/08 after 48 hrs by microbroth dilution method; conditions: CCM 4516/08, 48 h; method in brief: as §2
Escherichia coli [24] = experiment: Antibacterial activity against Escherichia coli CCM 4517 after 24 hrs by microbroth dilution method; conditions: CCM 4517, 24 h; method in brief: as §1
[25] = tested on: Staphylococcus epidermidis; experiment: Antibacterial activity against Staphylococcus epidermidis H 6966/08 after 24 hrs by microbroth dilution method; conditions: H 6966/08, 24 h; method in brief: as §1
Nakaseomyces glabratus [26] = experiment: Antifungal activity against Candida glabrata 20/I after 48 hrs by microbroth dilution method
[27] = tested on: Staphylococcus epidermidis; experiment: Antibacterial activity against Staphylococcus epidermidis H 6966/08 after 48 hrs by microbroth dilution method; conditions: H 6966/08, 48 h; method in brief: as §1
Nakaseomyces glabratus [28] = experiment: Antifungal activity against Candida glabrata 20/I after 24 hrs by microbroth dilution method

Measured: MIC

O=C(NC1CCCCC1)Oc1ccc(Cl)cc1C(=O)Nc1ccc(Cl)cc1
0.98 µM: [25] | [27]
125 µM: Lichtheimia corymbifera [1] | Pichia kudriavzevii [3] | Trichosporon asahii [8] | Trichosporon asahii [13] | Lichtheimia corymbifera [21] | Pichia kudriavzevii [22]
15.6 µM: Staphylococcus aureus [5]
3.9 µM: Staphylococcus aureus [10]
1.95 µM: Staphylococcus aureus [14]
7.81 µM: [6] | [12] | Staphylococcus aureus [23]
> 125 µM: all other assays above

O=C(Nc1ccccc1)Oc1ccc(Cl)cc1C(=O)Nc1ccc(Cl)cc1
500 µM: Enterococcus sp. [2] | Klebsiella pneumoniae [4] | Enterococcus sp. [11] | Escherichia coli [17] | Klebsiella pneumoniae [19] | Escherichia coli [24]
62.5 µM: Pichia kudriavzevii [3] | Trichosporon asahii [8] | Trichosporon asahii [13] | Klebsiella pneumoniae [15] | Klebsiella pneumoniae [18] | Pichia kudriavzevii [22]
31.2 µM: Staphylococcus aureus [5] | Staphylococcus aureus [10] | Staphylococcus aureus [14] | Staphylococcus aureus [23] | [25] | [27]
1.95 µM: [6] | [12]
> 125 µM: all other assays above

O=C(NC12CC3CC(CC(C3)C1)C2)Oc1ccc(Cl)cc1C(=O)Nc1ccc(Cl)cc1
62.5 µM: Klebsiella pneumoniae [15] | Klebsiella pneumoniae [18]
15.6 µM: Staphylococcus aureus [23]
31.2 µM: Staphylococcus aureus [5] | Trichosporon asahii [8] | Trichosporon asahii [13]
125 µM: Pichia kudriavzevii [3] | Pichia kudriavzevii [22]
3.9 µM: [6] | Staphylococcus aureus [10] | [12] | Staphylococcus aureus [14] | [25] | [27]
250 µM: Enterococcus sp. [2] | Candida tropicalis [9] | Enterococcus sp. [11] | Candida tropicalis [16]
> 250 µM: all other assays above

O=C(NCCc1ccccc1)Oc1ccc(Cl)cc1C(=O)Nc1ccc(Cl)cc1
125 µM: Escherichia coli [24]
31.2 µM: Klebsiella pneumoniae [15] | Klebsiella pneumoniae [18]
500 µM: Enterococcus sp. [2] | Klebsiella pneumoniae [4] | Enterococcus sp. [11] | Escherichia coli [17] | Klebsiella pneumoniae [19]
1.95 µM: [6] | [12]
15.6 µM: Staphylococcus aureus [5] | Staphylococcus aureus [23] | [27]
3.9 µM: Staphylococcus aureus [10] | Staphylococcus aureus [14] | [25]
> 500 µM: all other assays above

O=C(NCCc1ccccc1)Oc1ccc(Cl)cc1C(=O)Nc1ccc(Br)cc1
3.9 µM: [6] | [12]
62.5 µM: Trichosporon asahii [8] | Trichosporon asahii [13]
0.98 µM: Staphylococcus aureus [10] | [27]
≤ 0.49 µM: Staphylococcus aureus [14] | [25]
> 125 µM: Pichia kudriavzevii [3] | Candida albicans [7] | Candida tropicalis [9] | Candida tropicalis [16] | Candida albicans [20] | Pichia kudriavzevii [22]
1.95 µM: Staphylococcus aureus [5] | Staphylococcus aureus [23]
125 µM: Lichtheimia corymbifera [1] | Lichtheimia corymbifera [21] | Nakaseomyces glabratus [26] | Nakaseomyces glabratus [28]
> 500 µM: all other assays above

O=C(NC12CC3CC(CC(C3)C1)C2)Oc1ccc(Cl)cc1C(=O)Nc1ccc(Br)cc1
> 250 µM: Klebsiella pneumoniae [4] | Escherichia coli [17] | Klebsiella pneumoniae [19] | Escherichia coli [24]
> 500 µM: Enterococcus sp. [2] | Enterococcus sp. [11]
7.81 µM: [6] | [12]
3.9 µM: Staphylococcus aureus [5]
31.2 µM: Klebsiella pneumoniae [18]
0.98 µM: Staphylococcus aureus [14] | [25]
1.95 µM: Staphylococcus aureus [10] | Staphylococcus aureus [23] | [27]
125 µM: Klebsiella pneumoniae [15]
> 125 µM: all other assays above

O=C(Nc1ccccc1)Oc1ccc(Cl)cc1C(=O)Nc1ccc(Br)cc1
500 µM: Enterococcus sp. [2] | Enterococcus sp. [11]
≤ 0.49 µM: Staphylococcus aureus [10] | Staphylococcus aureus [14] | [25]
125 µM: Trichosporon asahii [8] | Trichosporon asahii [13] | Nakaseomyces glabratus [26] | Nakaseomyces glabratus [28]
0.98 µM: Staphylococcus aureus [5] | Staphylococcus aureus [23] | [27]
250 µM: Pichia kudriavzevii [3] | Pichia kudriavzevii [22]
3.9 µM: [6] | [12]
> 500 µM: all other assays above

O=C(NCc1ccccc1)Oc1ccc(Cl)cc1C(=O)Nc1ccc(Cl)cc1
3.9 µM: Staphylococcus aureus [14] | [25] | [27]
15.6 µM: Staphylococcus aureus [5] | Trichosporon asahii [8] | Trichosporon asahii [13] | Staphylococcus aureus [23]
1.95 µM: [6] | [12]
125 µM: Klebsiella pneumoniae [4] | Klebsiella pneumoniae [15] | Klebsiella pneumoniae [19]
7.81 µM: Staphylococcus aureus [10]
62.5 µM: Pichia kudriavzevii [3] | Klebsiella pneumoniae [18] | Pichia kudriavzevii [22]
> 125 µM: all other assays above

O=C(NC1CCCCC1)Oc1ccc(Cl)cc1C(=O)Nc1ccc(Br)cc1
500 µM: Enterococcus sp. [2] | Enterococcus sp. [11]
62.5 µM: Trichosporon asahii [8] | Trichosporon asahii [13]
≤ 0.49 µM: Staphylococcus aureus [10] | Staphylococcus aureus [14] | [25]
0.98 µM: Staphylococcus aureus [23] | [27]
1.95 µM: Staphylococcus aureus [5] | [6] | [12]
> 500 µM: Klebsiella pneumoniae [4] | Klebsiella pneumoniae [15] | Escherichia coli [17] | Klebsiella pneumoniae [18] | Klebsiella pneumoniae [19] | Escherichia coli [24]
> 125 µM: all other assays above

O=C(NCc1ccccc1)Oc1ccc(Cl)cc1C(=O)Nc1ccc(Br)cc1
1.95 µM: Staphylococcus aureus [5]
62.5 µM: Pichia kudriavzevii [3] | Candida albicans [7] | Candida albicans [20] | Pichia kudriavzevii [22]
15.6 µM: Trichosporon asahii [8] | Trichosporon asahii [13]
31.2 µM: Nakaseomyces glabratus [26] | Nakaseomyces glabratus [28]
≤ 0.49 µM: Staphylococcus aureus [10] | Staphylococcus aureus [14] | [25]
3.9 µM: [6] | [12]
7.81 µM: Lichtheimia corymbifera [1] | Lichtheimia corymbifera [21]
0.98 µM: Staphylococcus aureus [23] | [27]
125 µM: Candida tropicalis [9] | Candida tropicalis [16]
> 500 µM: all other assays above

Reference: ChEMBL document CHEMBL3763086, “Salicylanilide N-monosubstituted carbamates: Synthesis and in vitro antimicrobial activity” (2016)
